Assay outcomes: PubChem BioAssay, several laboratories
Sampled rows, rich in hits. Any-hit rate of the full collection: about 2.6%.
MC4R ag barr: MC4R agonists recruiting beta-arrestin, primary screen, cell-based, luminescence, agonist arm of biased-ligand search; Melanocortin receptor 4 (Homo sapiens), P32245; U2OS MC4R beta-arrestin complementation; percent of melanotan II response, DMSO zero; activation, % at 8.9 µM; 360,000 compounds, 0.98% hits; AID 540308, 2011;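 active means activation above a per-plate cutoff, the mean activation of sample wells on that plate plus 3 SD, cut at about 8% in these data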
Target sequence (P32245 whole entry, looked up): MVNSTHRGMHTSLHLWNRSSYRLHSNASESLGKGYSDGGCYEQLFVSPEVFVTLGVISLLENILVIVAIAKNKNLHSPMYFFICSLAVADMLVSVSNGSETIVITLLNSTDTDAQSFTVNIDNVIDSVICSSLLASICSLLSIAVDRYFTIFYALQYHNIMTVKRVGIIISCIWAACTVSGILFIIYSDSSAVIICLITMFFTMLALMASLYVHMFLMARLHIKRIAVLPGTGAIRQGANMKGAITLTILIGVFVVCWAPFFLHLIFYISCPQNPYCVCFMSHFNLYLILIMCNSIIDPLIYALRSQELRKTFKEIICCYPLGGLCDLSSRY
TbMetRS inhib: T. brucei MetRS inhibitors, primary screen, biochemical, luminescence; 360,000 compounds, 0.4% hits; purified T. brucei MetRS, ATP depletion, Kinase-Glo luminescence; AID 624268, 2012; inhibition, % at 11.9 µM;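 active means inhibition above a per-plate cutoff of the control wells' mean inhibition plus 3 SD, cut at about 5.5% in these data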
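Assay system: T. brucei methionyl-tRNA synthetase, purified | Medium: HEPES buffer with MgCl2, KCl, DTT, spermine, BSA, pyrophosphatase | Compound: 11.9 µM single point | Incubation: 15 min enzyme-compound preincubation, 2 h reaction, 10 min detection, 25 °C | Measured by: Kinase-Glo luciferase luminescence reporting remaining unconsumed ATP | Measure: % inhibition normalized to control-well medians | Replication: Singlicate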
MC4R antag cAMP: MC4R antagonists of cAMP signaling, primary screen, cell-based, TR-FRET, antagonist arm of biased-ligand search. Melanocortin receptor 4 (Homo sapiens), P32245. MC4R-expressing cells, MTII-stimulated cAMP, LANCE TR-FRET. inhibition, % at 6.5 µM. 360,000 compounds, 0.48% hits. AID 540295, 2011;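 active means inhibition above its plate's cutoff, the mean of tested wells on that plate plus 3 SD, cut at about 29% in these data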
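Material: human MC4R-expressing U2OS cells. Probe or stimulus: Melanotan II challenge. Dosing: 6.5 µM single dose. Times: 30-min compound, 1-h challenge, 1-h detection, room temperature. Technique: TR-FRET with Eu-cAMP and labeled anti-cAMP, 671 nm. Replication: singlicate.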
Exocytosis inh: LAMP-1 surface exposure blockers, TALL-104 cells – cell-based, flow cytometry, MLPCN library, primary screen. inhibition, % at 10 µM. AID 651702, 2012. 360,000 compounds, 0.66% hits. TALL-104 LAMP-1 surface exposure; cells stimulated with thapsigargin and PMA;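 active means inhibition above about 55%, limit read from the data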
iPSC survival up: enhancers of single-cell hiPSC survival, primary screen, ATPlite luminescence | 100% = ROCK inhibitor wells, 0% = DMSO | survival enhancement, % at 20 µM | 360,000 compounds, 0.044% hits | AID 602274, 2012; in the data active means survival enhancement above about 18%;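 further: cells exposed to compounds for 16 hours before the ATP read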
ABCB6 inh 2: ABCB6 transporter inhibitors, primary screen, K562-ABCB6 cells, flow cytometry, MLPCN library; ATP-binding cassette sub-family B member 6 (Homo sapiens), Q9NP58; K562-ABCB6 porphyrin accumulation, 1 h; hits give low values; fluorescence ratio to DMSO, % at 10 µM; 360,000 compounds, 0.19% hits;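 active means fluorescence ratio to DMSO below 75%, the collection mean minus 3 SD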;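 further: signal is porphyrin accumulated inside mitochondria; lower ratio means ABCB6 inhibition with less porphyrin fluorescence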
A number is an active result; 0 = inactive; ? = inconclusive; - = no result given; ! = not active in a repeat.

SMILES	MC4R ag barr	TbMetRS inhib	MC4R antag cAMP	Exocytosis inh	iPSC survival up	ABCB6 inh 2
COC(=O)c1ccc(Cn2nnc3c(=O)[nH]c(C4CCN(S(=O)(=O)c5ccc(F)cc5)CC4)nc32)cc1	0	0	0	0	0	0
Cc1ccc(Cn2c(=O)c3ccccc3n3nc(C)cc23)cc1	8.2	0	0	0	0	0
c1ccc(CNc2ncnc3c2oc2ccccc23)nc1	0	0	0	0	0	0
CC1=C(C(=O)OCC(C)C)C(c2cccc(F)c2)N2C(=O)C(C)SC2=N1 (stereo unspecified)	0	0	0	59.2	0	0
COc1cc(C(C)=O)ccc1OCC(=O)N1CCC(Cc2ccccc2)CC1	0	0	0	?	0	0
COc1cc(/C=N\NC(=O)c2ccc(C)nc2)ccc1OC(=O)c1cccc(F)c1	9.1	0	0	0	0	0
CC(=O)C1=C(c2cccc([N+](=O)[O-])c2)N(C(C)=O)n2c(C)nnc2S1	0	0	0	56	0	0
Cc1ccc(-n2nc(C)c3c(C)cc(=O)[nH]c32)cc1	0	0	0	0	21.9	0
O=C(NCc1cccc(CNC(=O)C(=O)NCc2ccco2)c1)C(=O)NCc1ccco1	9.6	0	0	0	0	0
N#Cc1cccc2c1-c1ccccc1/C2=N/NC(N)=S	17	0	0	0	0	0
COc1ccc2[nH]c3c(=O)n(/N=C/[C@H]4C(C)C=C(C)CC4C)c(=O)[nH]c3c2c1 (stereo partly specified)	8.3	0	0	0	0	0
CC(=O)Oc1ccc(C(c2ccc(OC(C)=O)cc2)c2ccccn2)cc1	75	0	0	0	0	0
Cc1nn(C)cc1CNC(=O)/C=C/c1cnn(C)c1	0	0	0	0	0	0
O=C1CCCc2c1oc1c2CCCC1	0	0	0	0	0	0
C=CCNC(=O)COC(=O)C1CCN(S(=O)(=O)c2ccc3c(c2)OCCO3)CC1	0	0	0	0	0	0
COc1cccc2oc(-c3ccco3)cc(=O)c12	0	0	0	0	0	0
C(=N\NC1=Nc2cccc3cccc1c23)/c1cccnc1	0	0	0	0	0	0
CC(C)COC(=O)NC1c2ccccc2Oc2ccccc21	10	0	0	0	0	0
CC(C)(C)NC(=O)C(c1cccc2ccccc12)n1c(=O)c(-c2ccco2)nc2ccccc21 (stereo unspecified)	-	0	-	0	-	-
COc1cc2c(cc1OC)C(c1cc3cccc(C)c3[nH]c1=O)N(C(=O)c1ccco1)CC2 (stereo unspecified)	0	0	0	0	0	0
COc1ccc(C(C(=O)NC2CCCCC2)N(C(=O)CCl)c2ccc(Cl)cc2)cc1 (stereo unspecified)	13	0	0	0	0	0
Cc1ccc(O)c(NC(=O)C2CC(c3cccc(Br)c3)=NO2)c1 (stereo unspecified)	0	0	0	0	0	0
CCCn1c(NCc2ccc3c(c2)OCO3)nc2ccccc21	0	0	0	0	0	0
C/C(N)=C(/C#N)C(=O)COC(=O)c1cc(-c2ccc(Br)cc2)nc2ccccc12	8.4!	0	0	0	0	0
Nc1[nH]c(C(=O)c2ccccc2)c(-c2ccccc2C(F)(F)F)c1C(=O)c1cccs1	-	0	-	0	0	0
SMILES	MC4R ag barr	TbMetRS inhib	MC4R antag cAMP	Exocytosis inh	iPSC survival up	ABCB6 inh 2
COc1ccc(NC(=O)c2ccc3ccccc3c2)cc1	8.8	0	0	0	0	0
CN1CCN/C1=C(/C(Cl)=C(Cl)Cl)[N+](=O)[O-]	0	0	35.5	0	0	0
COc1cccc(/C=C/C(=O)OCC(=O)c2ccc3c(c2)NC(=O)CO3)c1	8.5	0	0	0	0	0
O=C(CNCc1ccccc1)NC1C2CC3CC(C2)CC1C3 (stereo unspecified)	0	0	0	0	0	0
CCN1CCCC1Cn1cnc2c([nH]c3cccc(Cl)c32)c1=O (stereo unspecified)	0	0	0	0	0	0
CC[n+]1c(C)sc2c3ccsc3ccc21	0	0	0	0	0	0
NC(=O)c1ccsc1NC(=O)c1ccc(S(=O)(=O)N2CCCc3ccccc32)cc1	8.5	0	0	0	0	0
O=C(Nc1ccccc1C(=O)Nc1ccccc1)c1cccs1	9.0	0	0	0	0	0
NNC(=O)Cn1nc2n(c1=O)-c1ccccc1SC2	0	0	0	0	0	0
CCN(CC)CCNS(=O)(=O)c1ccc(OC)c(Br)c1	0	0	0	0	0	0
COc1cc(Cl)c(C)cc1NC(=O)c1ccccc1NC(=O)CN1CCOCC1	0	0	0	0	0	0
CCOc1cc(S(=O)(=O)NC2CC2)c(OCC)cc1-n1cnnn1	0	0	0	0	0	0
CCCCNC(=O)CSc1nc2ccccc2c(=O)n1CC1COc2ccccc2O1 (stereo unspecified)	9.4	0	0	0	0	0
Cc1ccc2nc(-c3ccc(SCC(=O)Nc4nnc(C)s4)nc3)[nH]c2c1	11	0	0	0	0	0
COc1ccc(/C=N/Nc2cc(C)nc3c(C)cccc23)cc1	0	0	0	0	0	0
Cn1nc(CC(=O)Nc2ccc(N3CCN(C(=O)OC(C)(C)C)CC3)cc2)c2ccccc2c1=O	0	0	0	0	0	30
COc1ccccc1CNc1ccc([N+](=O)[O-])cc1C	0	0	0	0	0	0
Cn1cccc1CC(=O)N/N=C\c1c2ccccc2cc2ccccc12	0	0	0	0	0	73
NC(=S)N/N=C\c1c2ccccc2cc2ccccc12	0	0	0	65	0	0
Cc1c(/C=N/NC(=O)c2ccccc2O)c2ccccn2c1C(=O)c1ccc(F)cc1	0	0	0	78	0	0
COc1cc(C2C(C#N)=C(N)Oc3cc4c(cc32)OCO4)cc(OC)c1OC (stereo unspecified)	0	0	0	0	0	0
COc1ccc(NC(=S)NCc2ccc3c(c2)OCO3)cc1	0	0	0	0	0	0
COc1ccc(CCN=C(N)NS(=O)(=O)c2ccccc2)cc1OC	0	0	0	0	0	0
CCCCCNC(=O)C(c1ccc(-c2ccccc2)cc1)n1c(=O)c(-c2cc3ccccc3[nH]2)nc2ccccc21 (stereo unspecified)	-	0	-	0	-	-
Cc1cccc(NCC(=O)N/N=C/c2ccc(Br)cc2)c1	8.4	0	0	0	0	0
O=[N+]([O-])c1ccc(N=Nc2c(Cl)cc(O)cc2Cl)cc1	0	0	0	79	0	0
